Experimental data reported in ChEMBL document CHEMBL4732051, “The discovery of potent small molecule activators of human STING” (Eur J Med Chem, 2021).
Activity calls are given as the source filed them. No cut-off for these calls is given here.

Legend:
[1] = target: T1, Stimulator of interferon genes protein (Homo sapiens, UniProt Q86WV6); test: Activation of human STING expressed in human PBMC cells assessed as phosphorylation at (ser366) at 10 uM incubated for 2 hrs and measured by Western blot analysis; assay type: cell-based; conditions: filed as activator
Summary of the method: (§1)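 Tumor cell lines or human primary cells carrying endogenous STING variants; STING KO cells as control. 10µM for 2 h, then lysed in RIPA with phosphatase and protease inhibitors. 10 μg protein on 10% SDS-PAGE, blotted for pSTING (Ser366), pIRF3 (Ser396), STING, IRF3 and actin, ECL detection.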

[2] = target: T2, Cytochrome P450 1A2 (Homo sapiens, UniProt P05177); test: Inhibition of CYP1A2 (unknown origin); assay type: ADME
T2 sequence (P05177 whole entry): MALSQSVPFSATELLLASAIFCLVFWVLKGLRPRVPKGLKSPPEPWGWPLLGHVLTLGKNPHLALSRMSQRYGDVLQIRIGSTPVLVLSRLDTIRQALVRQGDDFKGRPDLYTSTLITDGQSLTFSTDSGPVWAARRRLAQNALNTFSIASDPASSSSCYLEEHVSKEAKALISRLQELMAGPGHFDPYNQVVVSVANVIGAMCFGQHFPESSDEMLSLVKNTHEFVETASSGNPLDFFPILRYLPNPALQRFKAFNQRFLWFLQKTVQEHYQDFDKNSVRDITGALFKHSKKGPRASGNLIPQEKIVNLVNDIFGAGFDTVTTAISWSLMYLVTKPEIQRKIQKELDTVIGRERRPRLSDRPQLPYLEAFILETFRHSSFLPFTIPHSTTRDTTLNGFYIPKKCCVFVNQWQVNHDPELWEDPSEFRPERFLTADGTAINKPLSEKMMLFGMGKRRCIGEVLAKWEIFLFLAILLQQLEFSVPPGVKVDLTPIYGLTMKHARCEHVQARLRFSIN

[3] = system: HEK293T; test: Induction of STING Q mutant (unknown origin) expressed in HEK293T cells assessed as increase in luciferase coupled ISG54-ISRE activity incubated for 18 hrs luciferase reporter gene assay; assay type: cell-based; conditions: Homo sapiens, filed as activator
[4] = system: Stimulator of interferon genes protein (Homo sapiens), Q86WV6 [UNDEFINED MUTATION]; test: Activation of human STING R232 in human CCRF-SB cells assessed as phosphorylation at (Ser366) at 10 uM incubated for 2 hrs and measured by Western blot analysis; assay type: cell-based; conditions: filed as activator; summary of the method: as §1
[5] = target: Cytochrome P450 3A4 (Homo sapiens, UniProt P08684); test: Inhibition of CYP3A4 (unknown origin); assay type: ADME
[6] = system: HEK293T; test: Activation of human STING H232 mutant expressed in HEK293T cells assessed as phosphorylation of IRF-3 at (Ser396) at 10 uM incubated for 2 hrs and measured by Western blot analysis; assay type: cell-based; conditions: filed as activator
Summary of the method: (§2)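 HEK293T clones stably carrying each human STING variant, picked by blasticidin selection and limiting dilution. 5 x 10^5 cells were exposed to compound at 10μM for 2 h, lysed in RIPA with phosphatase and protease inhibitors, and 10 μg protein run on 10% SDS-PAGE. Immunoblots probed for pSTING (Ser366), pIRF3 (Ser396), total STING, IRF3 and actin, detected by ECL.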

[7] = system: Stimulator of interferon genes protein (Homo sapiens), Q86WV6 [G230A,R293Q]; test: Activation of human STING AQ mutant expressed in HEK293T cells assessed as phosphorylation of IRF-3 at (Ser396) at 10 uM incubated for 2 hrs and measured by Western blot analysis; assay type: cell-based; conditions: filed as activator; summary of the method: as §2
[8] = system: Stimulator of interferon genes protein (Homo sapiens), Q86WV6 [UNDEFINED MUTATION]; test: Activation of human STING R232 in human dendritic cells assessed as induction of CD83 measured by qt-PCR analysis; assay type: cell-based; conditions: Dendritic cell, filed as activator
Summary of the method: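 PBMC isolated on Histopaque 1077, ACK-lysed, monocytes purified by MACS. Monocytes at 1 x 10^6 cells/ml in RPMI/10% FBS with 100ng/ml GMCSF and 50ng/ml IL4, 37 °C, 5% CO2, for 24–36 h. Compound added (1% DMSO final) for 6 h. CD86 and CD83 read by qPCR as fold of vehicle-treated cells.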

[9] = system: B16-F10; test: Cytotoxicity against mouse B16 F10 cells at 5 to 10 uM; assay type: cell-based; conditions: b16-f10, 10 µM, dose 5-10 µM
[10] = system: Stimulator of interferon genes protein (Homo sapiens), Q86WV6 [UNDEFINED MUTATION]; test: Activation of human STING R232 in human MDA-MB-468 cells assessed as phosphorylation at (Ser366) at 10 uM incubated for 2 hrs and measured by Western blot analysis; assay type: cell-based; conditions: filed as activator; summary of the method: as §1
[11] = target: Cytochrome P450 2C9 (Homo sapiens, UniProt P11712); test: Inhibition of CYP2C9 (unknown origin); assay type: ADME
[12] = Half life in BALB/c mouse at 5 mg/kg, iv measured up to 24 hrs by LC-MS/MS analysis; assay type: ADME, organism-based; conditions: in vivo
Summary of the method: (§3)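 Overnight-fasted mice, n=3 per group, single dose by lateral tail vein (iv) or oral gavage (po). Retro-orbital blood under isoflurane at 2 min–24 h (iv) or 5 min–24 h (po). Plasma spun at 1500 x g, 15 min, 4 °C, stored -80 °C, then analysed by LCMS.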

[13] = system: HEK293T; test: Activation of human STING H232 mutant expressed in HEK293T cells assessed as phosphorylation at (Ser366) at 10 uM incubated for 2 hrs and measured by Western blot analysis; assay type: cell-based; conditions: filed as activator; summary of the method: as §2
[14] = system: Stimulator of interferon genes protein (Homo sapiens), Q86WV6 [G230A,R293Q]; test: Induction of STING AQ mutant (unknown origin) expressed in HEK293T cells assessed as increase in luciferase coupled ISG54-ISRE activity incubated for 18 hrs luciferase reporter gene assay; assay type: cell-based; conditions: filed as activator
[15] = target: T1, Stimulator of interferon genes protein; test: Activation of human STING expressed in human PBMC cells assessed as phosphorylation of IRF3 at (Ser396) at 10 uM incubated for 2 hrs and measured by Western blot analysis; assay type: cell-based; conditions: filed as activator; summary of the method: as §1
[16] = system: Stimulator of interferon genes protein (Homo sapiens), Q86WV6 [G230A,R293Q]; test: Activation of human STING AQ mutant expressed in HEK293T cells assessed as phosphorylation at (Ser366) at 10 uM incubated for 2 hrs and measured by Western blot analysis; assay type: cell-based; conditions: filed as activator; summary of the method: as §2
[17] = AUC in BALB/c mouse at 10 mg/kg, po measured up to 24 hrs by LC-MS/MS analysis; assay type: ADME, organism-based; set-up: route oral, dose 10 mg/kg, time <=24; conditions: in vivo; summary of the method: as §3
[18] = system: HEK293T; test: Activation of human STING R232H mutant expressed in HEK293T cells assessed as phosphorylation of IFR3 at (Ser396) upto 10 uM incubated for 2 hrs and measured by Western blot analysis; assay type: cell-based; conditions: filed as activator, dose microM <=10, time 2.0 hrs; summary of the method: as §2
[19] = system: Stimulator of interferon genes protein (Homo sapiens), Q86WV6 [R71H,G230A,R293Q]; test: Activation of human STING HAQ mutant expressed in HEK293T cells assessed as phosphorylation at (Ser366) at 10 uM incubated for 2 hrs and measured by Western blot analysis; assay type: cell-based; conditions: filed as activator; summary of the method: as §2
[20] = target: T1, Stimulator of interferon genes protein; test: Activation of human STING in human PBMC cells assessed as induction of IL6 expression at 10 uM measured by qt-PCR analysis; assay type: cell-based; conditions: filed as activator
Summary of the method: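 2 x 10^5 freshly isolated human PBMC from healthy donors, separated on Histopaque, given a single compound concentration. Harvested early (6 hr) or late (20h). Cytokine mRNA read by qRT-PCR as relative normalized expression (fold) against vehicle-treated cells.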

T1 sequence (Q86WV6 whole entry): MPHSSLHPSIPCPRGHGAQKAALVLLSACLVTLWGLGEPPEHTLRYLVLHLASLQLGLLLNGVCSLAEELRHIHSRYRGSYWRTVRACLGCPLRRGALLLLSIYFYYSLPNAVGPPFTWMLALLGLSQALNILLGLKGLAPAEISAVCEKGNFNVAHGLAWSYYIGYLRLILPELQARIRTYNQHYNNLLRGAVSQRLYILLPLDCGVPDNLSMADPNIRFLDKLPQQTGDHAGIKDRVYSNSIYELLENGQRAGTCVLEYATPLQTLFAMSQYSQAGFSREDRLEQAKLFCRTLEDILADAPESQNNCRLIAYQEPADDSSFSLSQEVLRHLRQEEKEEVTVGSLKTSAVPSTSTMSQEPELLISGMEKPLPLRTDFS
Chain of Stimulator of interferon genes protein (Homo sapiens), Q86WV6 [UNDEFINED MUTATION] (Q86WV6 whole entry, looked up, change not shown): as the sequence (Q86WV6 whole entry) above
Chain of Stimulator of interferon genes protein (Homo sapiens), Q86WV6 [G230A,R293Q] (Q86WV6 whole entry G230A/R293Q): as the sequence (Q86WV6 whole entry) above, with G230A, R293Q counted along it
Chain of Cytochrome P450 2C9 (P11712 whole entry): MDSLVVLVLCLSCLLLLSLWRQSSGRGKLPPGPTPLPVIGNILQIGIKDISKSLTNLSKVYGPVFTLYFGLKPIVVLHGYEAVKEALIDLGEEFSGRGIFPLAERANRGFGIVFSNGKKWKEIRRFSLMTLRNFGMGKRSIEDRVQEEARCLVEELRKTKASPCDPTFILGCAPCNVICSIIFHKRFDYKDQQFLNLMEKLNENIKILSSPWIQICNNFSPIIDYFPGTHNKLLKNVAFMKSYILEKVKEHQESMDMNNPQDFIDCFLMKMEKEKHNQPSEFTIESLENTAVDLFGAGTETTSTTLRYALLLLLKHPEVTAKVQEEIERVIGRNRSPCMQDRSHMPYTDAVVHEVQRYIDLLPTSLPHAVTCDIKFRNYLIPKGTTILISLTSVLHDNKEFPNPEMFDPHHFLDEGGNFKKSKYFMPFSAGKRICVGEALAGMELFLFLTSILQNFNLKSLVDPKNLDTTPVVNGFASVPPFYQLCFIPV
Chain of Cytochrome P450 3A4 (P08684 whole entry): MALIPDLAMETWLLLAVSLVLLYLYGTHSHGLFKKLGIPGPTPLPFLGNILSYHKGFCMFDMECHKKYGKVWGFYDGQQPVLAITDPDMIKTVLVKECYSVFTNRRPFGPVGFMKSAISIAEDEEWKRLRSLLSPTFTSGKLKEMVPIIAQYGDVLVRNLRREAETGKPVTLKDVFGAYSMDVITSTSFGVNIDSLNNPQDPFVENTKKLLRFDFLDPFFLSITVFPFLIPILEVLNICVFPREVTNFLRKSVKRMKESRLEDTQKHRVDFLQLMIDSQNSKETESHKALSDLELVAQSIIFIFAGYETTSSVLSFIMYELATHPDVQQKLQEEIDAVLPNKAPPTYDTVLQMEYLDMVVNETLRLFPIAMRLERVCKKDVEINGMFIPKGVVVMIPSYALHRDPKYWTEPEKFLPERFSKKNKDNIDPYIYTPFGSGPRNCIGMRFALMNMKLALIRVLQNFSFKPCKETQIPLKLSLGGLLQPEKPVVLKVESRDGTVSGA
Chain of Stimulator of interferon genes protein (Homo sapiens), Q86WV6 [R71H,G230A,R293Q] (Q86WV6 whole entry R71H/G230A/R293Q): as the sequence (Q86WV6 whole entry) above, with R71H, G230A, R293Q counted along it

- Activity [1]: Active
- inhibition (INH) [2]: Not Active
- Activity [4]: Active
- inhibition (INH) [5]: Not Active
- Activity [7]: Active
- Activity [10]: Active
- inhibition (INH) [11]: Not Active
- half-life [12]: 1.41 h
- Activity [14]: Active
- Activity [15]: Active
- Activity [16]: Active
- AUC at 24 h [17]: 2.09 µg·h/mL
- Activity [19]: Active
SMILES: CC1(C)C(=O)N(Cc2c(F)cccc2Cl)c2cc(C(=O)NCc3c(F)cc(F)cc3F)ccc21
- Activity [3]: Active
- Activity [6]: Active
- Activity [8]: Active
- Activity [9]: Non-Toxic
- Activity [13]: Active
- Activity [18]: Dose-dependent effect
- Activity [20]: Active
